# Assay results as given in ChEMBL document CHEMBL1123309, “Esters and lactones of phenolic amino carboxylic acids: prodrugs for iron chelation” (J Med Chem, 1986).
# “And” between values parts separate entries of the source, which are not always exact repeats. Equal values may be shown once.
# How the values were obtained:
# [1] = Compound was evaluated for lethal dose after intraperitoneal administration using iron overload rat model; assay type: toxicity, organism-based; conditions: in vivo, ip
# Mus musculus [2] = assay: BDF1 male mice were administered with 300 mg/kg intraperitoneally and number of survivors was determined out of 10 tested; assay type: functional; conditions: route intraperitoneal
# In short: (§1)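 Male BDF1 mice were iron-loaded by transfusion of canine red cells. The cells were heparinised, washed twice in isotonic saline and heated at 50 °C for 30 min. Dosing started two days after the last transfusion, once daily for 7 consecutive days. Compounds were given in distilled water or as a fine aqueous suspension with Polysorbate 80 (2% final). Toxic signs were recorded daily and survivors counted per group.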
# Mus musculus [3] = assay: BDF1 male mice were administered with 250 mg/kg orally and percent change in iron levels was determined in Spleen; assay type: functional; conditions: route oral
# In short: (§2)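 Hypertransfused male BDF1 mice (canine red cells, washed and heated at 50 °C for 30 min) were dosed orally for 7 days with compound in distilled water or a fine suspension with Polysorbate 80 (2% final). Daily group urine and pooled feces (1 N HCl digest, 90 °C, 30 min, triplicate) were collected, and liver and spleen were homogenized. Iron was measured by atomic absorption and reported as % change vs transfused control.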
# Mus musculus [4] = assay: BDF1 male mice were administered with 250 mg/kg orally and percent change in iron levels was determined in Feces; assay type: functional; conditions: route oral; in short: as §2
# Mus musculus [5] = assay: BDF1 male mice were administered with 250 mg/kg orally and percent change in iron levels was determined in Liver; assay type: functional; conditions: route oral; in short: as §2
# Mus musculus [6] = assay: BDF1 male mice were administered with 250 mg/kg orally and percent change in iron levels was determined in Urine; assay type: functional; conditions: route oral; in short: as §2
# Mus musculus [7] = assay: BDF1 male mice were administered with the compound and number of survivors was determined at a dose 250 mg/kg peroral out of 10 tested; assay type: functional; conditions: route oral; in short: as §1
# Rattus norvegicus [8] = assay: Percent change in iron levels was determined in urine using iron overload rat model where the route of administration is Peroral; assay type: functional
# Rattus norvegicus [9] = assay: Percent change in iron levels was determined in feces using iron overload rat model where the route of administration is Intraperitoneal; assay type: functional
# Rattus norvegicus [10] = assay: Percent change in iron levels was determined in urine using iron overload rat model where the route of administration is Intraperitoneal; assay type: functional
smiles,measurement,setting,value
CCOC(=O)C(NCCNC(C(=O)OCC)c1ccccc1O)c1ccccc1O (stereo unspecified),LD50,[1],≥ 800 mg/kg
COC(=O)CN(Cc1ccccc1O)CC1CN(Cc2ccccc2O)CC(=O)O1 (stereo unspecified),No. of survivors,Mus musculus [2],10
O=C(CN(CCN(CC(=O)OCc1ccccc1)Cc1ccccc1O)Cc1ccccc1O)OCc1ccccc1,Iron change,Mus musculus [3],-21%
same,Iron change,Mus musculus [4],-10%
same,Iron change,Mus musculus [5],-10%
same,Iron change,Mus musculus [6],62%
same,No. of survivors,Mus musculus [7],10
O=C(O)C(NCCNC(C(=O)O)c1ccccc1O)c1ccccc1O (stereo unspecified),Iron change,Rattus norvegicus [8],19% and 31%
same,LD50,[1],175 mg/kg
same,Iron change,Rattus norvegicus [9],111%
same,Iron change,Rattus norvegicus [10],484%
